Drawing on ChEMBL document CHEMBL1154183, “Structure-based optimization of potent and selective inhibitors of the tyrosine kinase erythropoietin producing human hepatocellular carcinoma receptor B4 (EphB4)” (J Med Chem, 2009), this text covers Activity for two compounds.

Assay [1] addresses Serine/threonine-protein kinase PAK 5 (Homo sapiens) (UniProt Q9P286). Briefly: Inhibition of PAK5 assessed as remaining enzyme activity at 1 uM relative to DMSO. The method in brief: (§1)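 Radiometric kinase assay run robotically at room temperature for 30 min. Contained 10 mM magnesium acetate and [γ-33P]ATP (800 cpm/pmol) at 5, 20 or 50 μM, chosen per kinase to be at or below its ATP Km. Reactions were started with MgATP, stopped with orthophosphoric acid and spotted onto P81 filters. Result is mean % activity of duplicates at one inhibitor concentration versus DMSO control.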

The target of assay [2] is Serine/threonine-protein kinase TBK1 (Homo sapiens) (UniProt Q9UHD2). As to the kind of experiment: Inhibition of TBK1 assessed as remaining enzyme activity at 1 uM relative to DMSO.
The target of assay [3] is Serine/threonine-protein kinase PLK1 (Homo sapiens) (UniProt P53350). As to the kind of experiment: Inhibition of PLK1 assessed as remaining enzyme activity at 1 uM relative to DMSO.
Serine/threonine-protein kinase PLK1 (Homo sapiens), sequence (P53350 whole entry, the tested form may be a part): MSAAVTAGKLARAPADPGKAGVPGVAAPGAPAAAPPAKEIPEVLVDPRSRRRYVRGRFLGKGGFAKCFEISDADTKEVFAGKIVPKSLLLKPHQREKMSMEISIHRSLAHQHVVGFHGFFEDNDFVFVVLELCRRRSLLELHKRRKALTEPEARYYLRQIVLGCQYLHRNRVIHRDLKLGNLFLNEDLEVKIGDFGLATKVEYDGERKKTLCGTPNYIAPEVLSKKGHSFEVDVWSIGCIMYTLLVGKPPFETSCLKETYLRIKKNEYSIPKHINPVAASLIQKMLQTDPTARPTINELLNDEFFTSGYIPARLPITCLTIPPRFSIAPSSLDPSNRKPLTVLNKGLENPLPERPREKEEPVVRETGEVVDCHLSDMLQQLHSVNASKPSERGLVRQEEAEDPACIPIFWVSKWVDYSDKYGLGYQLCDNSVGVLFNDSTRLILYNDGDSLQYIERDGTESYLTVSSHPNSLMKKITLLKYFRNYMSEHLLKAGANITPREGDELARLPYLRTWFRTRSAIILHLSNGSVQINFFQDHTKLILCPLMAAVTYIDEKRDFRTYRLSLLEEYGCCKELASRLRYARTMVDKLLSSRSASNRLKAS
For assay [4], the target named is Ribosomal protein S6 kinase alpha-2 (Homo sapiens) (UniProt Q15349). As to the kind of experiment: Binding affinity to RSK3 kinase domain 2 C-terminal assessed as percentage of kinase remaining bound to the bead at 1 uM by T7 phage display based binding assay.
The target in assay [5] is Tyrosine-protein kinase Yes (Homo sapiens) (UniProt P07947). Briefly: Inhibition of YES1 assessed as remaining enzyme activity at 1 uM relative to DMSO.
The target in assay [6] is Eukaryotic elongation factor 2 kinase (Homo sapiens) (UniProt O00418). As to the kind of experiment: Inhibition of EF2K assessed as remaining enzyme activity at 1 uM relative to DMSO. The method in brief: (§2)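 Radiometric kinase assay run robotically at room temperature for 30 min, linear in time and enzyme. Conditions: 10 mM magnesium acetate, [γ-33P]ATP (800 cpm/pmol) at 5, 20 or 50 μM per kinase, at or below its ATP Km. Started with MgATP and stopped with orthophosphoric acid, then spotted on P81 filters. Reported as mean % activity of duplicates versus DMSO controls.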
Eukaryotic elongation factor 2 kinase (Homo sapiens), sequence (O00418 whole entry): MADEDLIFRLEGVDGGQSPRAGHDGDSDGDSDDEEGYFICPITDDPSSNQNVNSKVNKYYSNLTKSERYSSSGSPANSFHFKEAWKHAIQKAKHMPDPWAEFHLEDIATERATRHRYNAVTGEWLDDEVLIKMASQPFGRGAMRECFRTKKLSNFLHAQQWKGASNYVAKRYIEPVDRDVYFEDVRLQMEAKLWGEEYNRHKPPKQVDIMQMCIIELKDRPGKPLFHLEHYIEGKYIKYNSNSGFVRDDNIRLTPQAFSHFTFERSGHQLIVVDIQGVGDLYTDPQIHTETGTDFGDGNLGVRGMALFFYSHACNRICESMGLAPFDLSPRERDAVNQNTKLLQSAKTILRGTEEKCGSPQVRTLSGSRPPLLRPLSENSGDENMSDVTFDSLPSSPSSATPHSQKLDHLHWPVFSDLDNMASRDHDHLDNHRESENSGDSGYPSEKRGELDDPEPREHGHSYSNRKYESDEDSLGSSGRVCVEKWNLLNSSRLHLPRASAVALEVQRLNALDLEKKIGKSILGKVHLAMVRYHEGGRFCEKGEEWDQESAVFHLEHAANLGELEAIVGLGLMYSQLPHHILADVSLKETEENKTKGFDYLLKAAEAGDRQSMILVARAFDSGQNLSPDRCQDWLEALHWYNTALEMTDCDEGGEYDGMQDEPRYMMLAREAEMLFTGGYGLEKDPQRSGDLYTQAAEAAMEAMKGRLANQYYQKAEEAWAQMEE

For assay [7], the target named is Serine/threonine-protein kinase Nek11 (Homo sapiens) (UniProt Q8NG66). Briefly: Binding affinity to NEK11 assessed as percentage of kinase remaining bound to the bead at 1 uM by T7 phage display based binding assay. The method in brief:
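Competition binding assay run by a contract lab. Each kinase was expressed as a fusion to T7 phage, full-length for small kinases and catalytic domain for large ones. Phage were mixed with an immobilized known kinase inhibitor on streptavidin magnetic beads and with test compound at a single 1 μM. Kinase/phage still bound to the beads was quantified by qPCR and expressed as % of DMSO control.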

Assay [8] deals with Serine/threonine-protein kinase Nek2 (Homo sapiens) (UniProt P51955). As to the kind of experiment: Inhibition of NEK2alpha assessed as remaining enzyme activity at 1 uM relative to DMSO. The method in brief:
as §1

In assay [9] the target is Mitogen-activated protein kinase kinase kinase 9 (Homo sapiens) (UniProt P80192). Briefly: Inhibition of MLK1 assessed as remaining enzyme activity at 1 uM relative to DMSO. The method, boiled down:
as §1

Assay [10] has as its target Dual specificity tyrosine-phosphorylation-regulated kinase 2 (Homo sapiens) (UniProt Q92630). Briefly: Inhibition of DYRK2 assessed as remaining enzyme activity at 1 uM relative to DMSO. The method in brief:
as §2

Assay [11] deals with Mitogen-activated protein kinase 1 (Homo sapiens) (UniProt P28482). Briefly: Inhibition of ERK2 assessed as remaining enzyme activity at 1 uM relative to DMSO. The method, boiled down:
as §2

Assay [12] addresses Ephrin type-B receptor 3 (Homo sapiens) (UniProt P54753). Briefly: Inhibition of EPHB3 assessed as remaining enzyme activity at 1 uM relative to DMSO. The method, boiled down: as §2
Assay [13] addresses Interleukin-1 receptor-associated kinase 4 (Homo sapiens) (UniProt Q9NWZ3). Briefly: Inhibition of IRAK4 assessed as remaining enzyme activity at 1 uM relative to DMSO. The method in brief:
(§3)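 Dundee kinase panel, radiometric: [γ-33P]ATP (800 cpm/pmol) at 5, 20 or 50 μM, at or below each kinase's ATP Km; 10 mM magnesium acetate; robotic, room temperature, 30 min. Reactions started with MgATP, stopped with orthophosphoric acid, spotted onto P81 filters. Inhibitor tested at a single concentration; mean % activity of duplicates relative to DMSO control.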

In assay [14] the target is Dual specificity protein kinase TTK (Homo sapiens) (UniProt P33981). As to the kind of experiment: Inhibition of TTK assessed as remaining enzyme activity at 3 uM relative to DMSO.
For assay [15], the target named is Serine/threonine-protein kinase 26 (Homo sapiens) (UniProt Q9P289). As to the kind of experiment: Inhibition of MST4 assessed as remaining enzyme activity at 3 uM relative to DMSO. The method, boiled down: as §1
Assay [16] addresses Mitogen-activated protein kinase 15 (Homo sapiens) (UniProt Q8TD08). Briefly: Inhibition of ERK8 assessed as remaining enzyme activity at 3 uM relative to DMSO. The method, boiled down: as §3
Assay [17] has as its target Ribosomal protein S6 kinase alpha-5 (Homo sapiens) (UniProt O75582). Briefly: Inhibition of MSK1 assessed as remaining enzyme activity at 3 uM relative to DMSO. The method in brief: as §1
In assay [18] the target is Serine/threonine-protein kinase PAK 4 (Homo sapiens) (UniProt O96013). Briefly: Inhibition of PAK4 assessed as remaining enzyme activity at 3 uM relative to DMSO. The method in brief:
as §1

Assay [19] deals with Serine/threonine-protein kinase PAK 6 (Homo sapiens) (UniProt Q9NQU5). As to the kind of experiment: Inhibition of PAK6 assessed as remaining enzyme activity at 3 uM relative to DMSO. The method, boiled down:
as §1

Assay [20] addresses Calcium/calmodulin-dependent protein kinase type 1 (Homo sapiens) (UniProt Q14012). As to the kind of experiment: Inhibition of CAMK1 assessed as remaining enzyme activity at 3 uM relative to DMSO.
Assay [21] deals with Proto-oncogene tyrosine-protein kinase Src (Homo sapiens) (UniProt P12931). Briefly: Inhibition of Src assessed as remaining enzyme activity at 3 uM relative to DMSO.
Assay [22] addresses Receptor tyrosine-protein kinase erbB-4 (Homo sapiens) (UniProt Q15303). As to the kind of experiment: Inhibition of HER4 assessed as remaining enzyme activity at 3 uM relative to DMSO. The method, boiled down:
as §3

A short description of assay [23]: Inhibition of AMPK assessed as remaining enzyme activity at 3 uM relative to DMSO. The method in brief:
(§4)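 Panel assay run robotically at room temperature for 30 min with 10 mM magnesium acetate and [γ-33P]ATP (800 cpm/pmol) at 5, 20 or 50 μM, chosen per kinase to be at or below its ATP Km. Reactions were started with MgATP, stopped with orthophosphoric acid and spotted on P81 filters. Activity is the mean of duplicates at a single inhibitor concentration, as % of DMSO control.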

For assay [24], the target named is Interleukin-1 receptor-associated kinase 4 (Homo sapiens) (UniProt Q9NWZ3). As to the kind of experiment: Inhibition of IRAK4 assessed as remaining enzyme activity at 3 uM relative to DMSO. The method, boiled down: as §3
Interleukin-1 receptor-associated kinase 4 (Homo sapiens), sequence (Q9NWZ3 whole entry): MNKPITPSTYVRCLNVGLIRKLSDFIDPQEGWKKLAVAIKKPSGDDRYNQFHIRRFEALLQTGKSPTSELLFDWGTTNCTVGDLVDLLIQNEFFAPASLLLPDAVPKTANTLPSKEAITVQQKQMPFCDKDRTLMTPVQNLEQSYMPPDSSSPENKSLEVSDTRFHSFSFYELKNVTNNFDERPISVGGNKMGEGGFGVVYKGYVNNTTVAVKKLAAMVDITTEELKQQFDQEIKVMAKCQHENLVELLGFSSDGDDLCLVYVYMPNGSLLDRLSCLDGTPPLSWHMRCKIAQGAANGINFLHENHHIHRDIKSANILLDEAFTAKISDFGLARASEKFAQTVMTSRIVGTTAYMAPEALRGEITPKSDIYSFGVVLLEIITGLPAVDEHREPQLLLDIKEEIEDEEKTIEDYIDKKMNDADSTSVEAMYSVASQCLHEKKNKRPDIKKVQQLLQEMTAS
The target in assay [25] is Serine/threonine-protein kinase pim-1 (Homo sapiens) (UniProt P11309). Briefly: Inhibition of PIM1 assessed as remaining enzyme activity at 3 uM relative to DMSO. The method, boiled down: as §1
Serine/threonine-protein kinase pim-1 (Homo sapiens), sequence (P11309 whole entry, looked up): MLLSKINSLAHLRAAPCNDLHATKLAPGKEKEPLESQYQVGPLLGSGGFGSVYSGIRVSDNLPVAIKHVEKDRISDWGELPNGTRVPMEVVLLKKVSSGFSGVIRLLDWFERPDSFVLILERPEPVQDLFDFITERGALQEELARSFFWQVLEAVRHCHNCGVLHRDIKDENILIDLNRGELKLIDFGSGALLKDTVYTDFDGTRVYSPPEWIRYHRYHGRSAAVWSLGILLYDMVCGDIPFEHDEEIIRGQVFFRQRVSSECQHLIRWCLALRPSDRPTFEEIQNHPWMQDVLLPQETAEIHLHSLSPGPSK
The target in assay [26] is Serine/threonine-protein kinase pim-3 (Homo sapiens) (UniProt Q86V86). Briefly: Inhibition of PIM3 assessed as remaining enzyme activity at 3 uM relative to DMSO. The method, boiled down: as §1
Assay [27] has as its target Serine/threonine-protein kinase BRSK2 (Homo sapiens) (UniProt Q8IWQ3). Briefly: Inhibition of BRSK2 assessed as remaining enzyme activity at 3 uM relative to DMSO. The method in brief: as §4

Ribosomal protein S6 kinase alpha-5 (Homo sapiens), sequence (O75582 whole entry, looked up): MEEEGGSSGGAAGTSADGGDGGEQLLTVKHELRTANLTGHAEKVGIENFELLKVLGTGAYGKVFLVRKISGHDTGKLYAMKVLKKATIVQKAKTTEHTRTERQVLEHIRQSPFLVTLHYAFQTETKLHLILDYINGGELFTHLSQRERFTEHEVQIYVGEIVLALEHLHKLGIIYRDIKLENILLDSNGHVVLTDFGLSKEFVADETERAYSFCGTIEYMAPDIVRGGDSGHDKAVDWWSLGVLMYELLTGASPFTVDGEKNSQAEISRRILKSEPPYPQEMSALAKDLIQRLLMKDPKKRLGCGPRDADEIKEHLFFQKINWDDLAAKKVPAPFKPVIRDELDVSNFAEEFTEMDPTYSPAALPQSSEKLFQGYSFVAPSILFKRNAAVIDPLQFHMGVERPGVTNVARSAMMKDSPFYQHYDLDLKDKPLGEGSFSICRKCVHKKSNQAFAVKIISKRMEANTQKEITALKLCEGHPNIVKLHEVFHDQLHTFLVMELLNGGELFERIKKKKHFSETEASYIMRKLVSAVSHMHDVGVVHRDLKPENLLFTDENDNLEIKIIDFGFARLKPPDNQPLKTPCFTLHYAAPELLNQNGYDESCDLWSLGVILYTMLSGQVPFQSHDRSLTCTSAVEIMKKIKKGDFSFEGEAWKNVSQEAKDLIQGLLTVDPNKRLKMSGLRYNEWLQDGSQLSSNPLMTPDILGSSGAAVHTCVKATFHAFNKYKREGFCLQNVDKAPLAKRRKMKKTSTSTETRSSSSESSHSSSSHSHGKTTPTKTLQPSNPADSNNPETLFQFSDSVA
Dual specificity tyrosine-phosphorylation-regulated kinase 2 (Homo sapiens), sequence (Q92630 whole entry): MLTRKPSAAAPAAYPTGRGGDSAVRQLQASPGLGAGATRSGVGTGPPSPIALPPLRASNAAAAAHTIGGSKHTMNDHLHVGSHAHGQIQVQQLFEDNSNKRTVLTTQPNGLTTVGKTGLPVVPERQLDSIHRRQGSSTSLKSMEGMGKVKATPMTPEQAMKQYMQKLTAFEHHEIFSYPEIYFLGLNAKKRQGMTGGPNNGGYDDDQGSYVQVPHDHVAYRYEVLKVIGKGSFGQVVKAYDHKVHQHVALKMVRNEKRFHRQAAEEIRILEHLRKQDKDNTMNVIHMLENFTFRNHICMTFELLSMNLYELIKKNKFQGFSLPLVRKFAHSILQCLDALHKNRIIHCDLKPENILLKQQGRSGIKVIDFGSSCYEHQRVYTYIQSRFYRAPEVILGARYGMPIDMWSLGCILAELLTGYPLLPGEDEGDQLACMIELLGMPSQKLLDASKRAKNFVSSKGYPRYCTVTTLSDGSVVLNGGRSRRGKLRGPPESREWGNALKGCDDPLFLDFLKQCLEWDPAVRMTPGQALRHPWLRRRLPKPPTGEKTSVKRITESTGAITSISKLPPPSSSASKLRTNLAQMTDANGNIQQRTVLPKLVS
Mitogen-activated protein kinase kinase kinase 9 (Homo sapiens), sequence (P80192 whole entry, looked up): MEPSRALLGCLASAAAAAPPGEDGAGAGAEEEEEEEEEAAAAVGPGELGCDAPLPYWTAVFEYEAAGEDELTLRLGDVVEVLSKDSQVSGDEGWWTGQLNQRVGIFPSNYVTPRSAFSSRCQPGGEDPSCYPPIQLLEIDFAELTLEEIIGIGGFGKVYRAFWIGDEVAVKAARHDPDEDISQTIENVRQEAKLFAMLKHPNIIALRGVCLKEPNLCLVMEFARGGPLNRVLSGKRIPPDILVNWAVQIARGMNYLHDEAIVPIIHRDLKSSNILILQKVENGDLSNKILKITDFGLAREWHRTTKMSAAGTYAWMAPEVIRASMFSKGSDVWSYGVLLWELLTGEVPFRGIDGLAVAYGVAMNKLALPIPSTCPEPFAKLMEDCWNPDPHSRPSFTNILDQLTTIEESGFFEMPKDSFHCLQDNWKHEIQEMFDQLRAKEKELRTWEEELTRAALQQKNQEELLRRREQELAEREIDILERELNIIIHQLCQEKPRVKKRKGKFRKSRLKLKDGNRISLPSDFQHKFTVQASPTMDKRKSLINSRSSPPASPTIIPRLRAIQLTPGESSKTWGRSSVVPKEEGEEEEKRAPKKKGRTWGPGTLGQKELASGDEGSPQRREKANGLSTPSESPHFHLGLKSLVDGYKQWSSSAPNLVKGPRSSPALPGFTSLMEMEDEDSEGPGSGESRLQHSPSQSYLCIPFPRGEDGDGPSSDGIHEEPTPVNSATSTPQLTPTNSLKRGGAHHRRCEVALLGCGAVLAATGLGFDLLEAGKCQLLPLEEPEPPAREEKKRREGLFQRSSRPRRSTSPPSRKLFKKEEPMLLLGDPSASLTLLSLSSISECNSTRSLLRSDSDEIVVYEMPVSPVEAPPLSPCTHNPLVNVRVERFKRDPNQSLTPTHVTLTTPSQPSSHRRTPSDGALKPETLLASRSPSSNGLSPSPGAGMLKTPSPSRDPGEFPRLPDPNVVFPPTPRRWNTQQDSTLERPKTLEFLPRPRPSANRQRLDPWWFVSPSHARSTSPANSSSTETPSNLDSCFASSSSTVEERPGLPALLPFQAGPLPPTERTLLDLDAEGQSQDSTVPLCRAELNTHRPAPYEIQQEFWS

In the case of `COc1ccccc1-n1c(-c2cc(O)ccc2C)cn2c3c(=O)[nH]c(=O)n(C)c3nc12`, the Activity in [1] was found to be 94%; in [2], 89%; in assay [3] it was 93%; in [4] it was 84%; in assay [5], 3%; in [6], 96%. In addition, the Activity in [7] was determined as 67%; in assay [8], 123%; in assay [9], 45%; in assay [10], 86%; in assay [11], 93%; in assay [12], 3%. The Activity in assay [13] was 82%.
Take `COc1ccccc1-n1c(-c2ccccc2C)cn2c3c(=O)[nH]c(=O)n(C)c3nc12`: the Activity in assay [14] stood at 99%; in [15] it was 83%; in assay [16], 109%; in assay [17], 95%; in [18] it was 93%; in [19], 90%. In addition, the Activity in [20] was found to be 93%; in assay [21], 12%; in assay [22] it was 45%; in assay [23], 92%; in assay [24] it was 93%; in [25] it was 96%. The results for the Activity in [26] and in [27] were 111% and 81%, respectively.
